Calls of active or inactive are those of the source. The rule behind the calls is not given here.
How the values were obtained:
Format in all cases: cell-based
HEK293T = assay: Modulation of Gal4-fused VP16 expressed in HEK293T cells co-transfected with UAS repoter gene assessed as decrease in luciferase activity at 12.5 to 50 uM incubated for 18 hrs by luciferase reporter gene assay; conditions: Human alphaherpesvirus 2, filed as modulator, dose 12.5-50 µM
How it was run: (§1)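 Cells in 10-cm dishes were transfected with Gal4-VP16 expression plasmid (2 μg) plus 5xUAS-luciferase reporter (2 μg) for 18 h. They were replated at 10,000 cells/well for 4 h, then given ligand or vehicle (water, ethanol or DMSO) in quadruplicate for 18 h. Luciferase was read with Britelite Plus. Fold change is versus vehicle-treated cells, with one-way ANOVA versus vehicle.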

PC-12 [1] = assay: Modulation of Gal4-fused VP16 expressed in PC12 cells co-transfected with UAS repoter gene assessed as decrease in luciferase activity at 12.5 to 50 uM incubated for 18 hrs by luciferase reporter gene assay; conditions: Human alphaherpesvirus 2, filed as modulator, dose 12.5-50 µM; how it was run: as §1
[2] = molecular target: Nuclear receptor subfamily 4 group A member 2 (Homo sapiens) (UniProt P43354); assay: Modulation of full length human Nurr1 expressed in SKNBE(2) cells co-transfected with luciferase reporter plasmid harboring NBRE response element assessed as decrease in luciferase activity at 12.5 to 50 uM incubated for 18 hrs by luciferase reporter gene assay; conditions: SKNBE2, filed as modulator, dose 12.5-50 µM
How it was run: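 Transfection of SK-N-BE(2)-C cells (1:1 EMEM/F12, 10% FBS, 37°C, 5% CO2) used full-length Nurr1 alone (2 μg, no RXRα) with 3xNBRE- or 3xNurRE-luciferase reporter (6 μg) for 18 h. Cells were replated at 10,000/well for 4 h, then exposed to ligand or vehicle in quadruplicate for 18 h. Luminescence was expressed as fold over vehicle, as mean ± s.e.m. (n=4) from 2 independent experiments, one-way ANOVA against vehicle.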

[3] = molecular target: Nuclear receptor subfamily 4 group A member 2 (Homo sapiens) (UniProt P43354); assay: Modulation of full length human Nurr1 expressed in HEK293T cells co-transfected with luciferase reporter plasmid harboring NBRE response element assessed as decrease in luciferase activity at 12.5 to 50 uM incubated for 18 hrs by luciferase reporter gene assay; conditions: filed as modulator, dose 12.5-50 µM
How it was run: (§2)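 Full-length Nurr1 plasmid, alone (2 μg) or 1 μg plus full-length RXRα (1 μg), cotransfected with 3xNBRE- or 3xNurRE-luciferase reporter (6 μg) using Lipofectamine 2000, 18 h. Cells replated at 10,000/well for 4 h. Four ligand concentrations, or vehicle (water, ethanol or DMSO), added in quadruplicate for 18 h. Luciferase read. Fold change vs vehicle, mean ± s.e.m., one-way ANOVA vs vehicle.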

[4] = molecular target: Nuclear receptor subfamily 4 group A member 2 (Homo sapiens) (UniProt P43354); assay: Modulation of full length human Nurr1 expressed in SKNBE(2) cells co-transfected with RXRalpha and luciferase reporter plasmid harboring NurRE response element assessed as decrease in luciferase activity at 12.5 to 50 uM incubated for 18 hrs by luciferase reporter gene assay; conditions: SKNBE2, filed as modulator, dose 12.5-50 µM
How it was run: (§3)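 SK-N-BE(2)-C cells were kept in 1:1 EMEM/F12 with 10% FBS at 37°C and 5% CO2. They were cotransfected with full-length Nurr1 (1 μg), full-length RXRα (1 μg) and 3xNBRE- or 3xNurRE-luc reporter (6 μg) for 18 h, replated at 10,000 cells/well for 4 h, and then treated with ligand or vehicle in quadruplicate for 18 h. The readout was luciferase luminescence as fold over vehicle, reported as mean ± s.e.m. (n=4) from 2 independent experiments, one-way ANOVA.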

SKNBE2 = assay: Modulation of Gal4-fused VP16 expressed in SKNBE(2) cells co-transfected with UAS repoter gene assessed as decrease in luciferase activity at 12.5 to 50 uM incubated for 18 hrs by luciferase reporter gene assay; conditions: Human alphaherpesvirus 2, filed as modulator, dose 12.5-50 µM; how it was run: as §1
[5] = molecular target: Nuclear receptor subfamily 4 group A member 2 (Homo sapiens) (UniProt P43354); assay: Modulation of full length human Nurr1 expressed in SKNBE(2) cells co-transfected with RXRalpha and luciferase reporter plasmid harboring NBRE response element assessed as increase in luciferase activity at 12.5 to 50 uM incubated for 18 hrs by luciferase reporter gene assay; conditions: SKNBE2, filed as modulator, dose 12.5-50 µM; how it was run: as §3
HEK-293T = assay: Cytotoxicity in human HEK293T cells assessed as reduction in cell viability at 12.5 to 50 uM incubated for 18 hrs by Cell Titer-Glo assay; conditions: dose 12.5-50 µM
How it was run: (§4)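 Cells seeded at 1.5 million per 10-cm dish. Next day they were replated at 10,000 cells/well and rested 4 h. Ligand or vehicle (water, ethanol or DMSO, by ligand) was added in dose-response format in quadruplicate. After 18 h, viability was read by CellTiter-Glo luminescence. Data are mean ± s.e.m., generally representative of 2 independent experiments. One-way ANOVA versus vehicle.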

[6] = molecular target: Nuclear receptor subfamily 4 group A member 2 (Homo sapiens) (UniProt P43354); assay: Modulation of full length human Nurr1 expressed in HEK293T cells co-transfected with RXRalpha and luciferase reporter plasmid harboring NBRE response element assessed as decrease in luciferase activity at 12.5 to 50 uM incubated for 18 hrs by luciferase reporter gene assay; conditions: filed as modulator, dose 12.5-50 µM; how it was run: as §2
SK-N-BE(2) = assay: Cytotoxicity in human SKNBE2 cells assessed as reduction in cell viability at 12.5 to 50 uM incubated for 18 hrs by Cell Titer-Glo assay; conditions: dose 12.5-50 µM; how it was run: as §4
PC-12 [7] = assay: Cytotoxicity in rat PC-12 cells assessed as reduction in cell viability at 12.5 to 50 uM incubated for 18 hrs by Cell Titer-Glo assay; conditions: pc-12, 18 h, dose 12.5-50 µM; how it was run: as §4
[8] = molecular target: Nuclear receptor subfamily 4 group A member 2 (Homo sapiens) (UniProt P43354); assay: Modulation of full length human Nurr1 expressed in HEK293T cells co-transfected with luciferase reporter plasmid harboring NurRE response element assessed as decrease in luciferase activity at 12.5 to 50 uM incubated for 18 hrs by luciferase reporter gene assay; conditions: filed as modulator, dose 12.5-50 µM; how it was run: as §2
[9] = molecular target: Nuclear receptor subfamily 4 group A member 2 (Homo sapiens) (UniProt P43354); assay: Modulation of full length human Nurr1 expressed in PC12 cells co-transfected with luciferase reporter plasmid harboring NurRE response element at 12.5 to 50 uM incubated for 18 hrs by luciferase reporter gene assay; conditions: PC-12, dose 12.5-50 µM
How it was run: (§5)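 Here PC12 cells (FK-12 medium, 15% horse serum, 2.5% FBS, 37°C, 5% CO2) received full-length Nurr1 (2 μg) without RXRα, plus 3xNBRE- or 3xNurRE-luciferase reporter (6 μg), for 18 h. Cells were replated at 10,000/well for 4 h, then treated with ligand or vehicle in quadruplicate for 18 h. Luciferase luminescence was normalized to vehicle-treated cells. Results are mean ± s.e.m. (n=4) from 2 independent experiments, with one-way ANOVA against vehicle.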

[10] = molecular target: Nuclear receptor subfamily 4 group A member 2 (Homo sapiens) (UniProt P43354); assay: Modulation of full length human Nurr1 expressed in SKNBE(2) cells co-transfected with luciferase reporter plasmid harboring NurRE response element assessed as decrease in luciferase activity at 12.5 to 50 uM incubated for 18 hrs by luciferase reporter gene assay; conditions: SKNBE2, filed as modulator, dose 12.5-50 µM
[11] = molecular target: Nuclear receptor subfamily 4 group A member 2 (Homo sapiens) (UniProt P43354); assay: Modulation of full length human Nurr1 expressed in PC12 cells co-transfected with luciferase reporter plasmid harboring NBRE response element at 12.5 to 50 uM incubated for 18 hrs by luciferase reporter gene assay; conditions: PC-12, dose 12.5-50 µM; how it was run: as §5
[12] = molecular target: Nuclear receptor subfamily 4 group A member 2 (Homo sapiens) (UniProt P43354); assay: Modulation of full length human Nurr1 expressed in HEK293T cells co-transfected with RXRalpha and luciferase reporter plasmid harboring NurRE response element assessed as decrease in luciferase activity at 12.5 to 50 uM incubated for 18 hrs by luciferase reporter gene assay; conditions: filed as modulator, dose 12.5-50 µM; how it was run: as §2
[13] = molecular target: Nuclear receptor subfamily 4 group A member 2 (Homo sapiens) (UniProt P43354); assay: Modulation of full length human Nurr1 expressed in SKNBE(2) cells co-transfected with RXRalpha and luciferase reporter plasmid harboring NBRE response element assessed as decrease in luciferase activity at 12.5 to 50 uM incubated for 18 hrs by luciferase reporter gene assay; conditions: SKNBE2, filed as modulator, dose 12.5-50 µM; how it was run: as §3
[14] = molecular target: Nuclear receptor subfamily 4 group A member 2 (Homo sapiens) (UniProt P43354); assay: Modulation of full length human Nurr1 expressed in HEK293T cells co-transfected with RXRalpha and luciferase reporter plasmid harboring NBRE response element assessed as increase in luciferase activity at 12.5 to 50 uM incubated for 18 hrs by luciferase reporter gene assay; conditions: filed as modulator, dose 12.5-50 µM; how it was run: as §2
[15] = molecular target: Nuclear receptor subfamily 4 group A member 2 (Homo sapiens) (UniProt P43354); assay: Modulation of full length human Nurr1 expressed in PC12 cells co-transfected with RXRalpha and luciferase reporter plasmid harboring NurRE response element at 12.5 to 50 uM incubated for 18 hrs by luciferase reporter gene assay; conditions: PC-12, dose 12.5-50 µM
How it was run: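 PC12 cells were grown at 37°C and 5% CO2 in […] medium with 15% horse serum and 2.5% FBS. They were transfected with full-length Nurr1 (1 μg) plus full-length RXRα (1 μg) and 3xNBRE- or 3xNurRE-luciferase reporter (6 μg) for 18 h, then replated at 10,000 cells/well for 4 h. Ligand or vehicle (water, ethanol or DMSO) was added in quadruplicate for 18 h. Luminescence was read as fold change over vehicle. Results are mean ± s.e.m., n=4, from 2 independent experiments, analysed by one-way ANOVA against vehicle.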

Nuclear receptor subfamily 4 group A member 2 (Homo sapiens), sequence (P43354 whole entry): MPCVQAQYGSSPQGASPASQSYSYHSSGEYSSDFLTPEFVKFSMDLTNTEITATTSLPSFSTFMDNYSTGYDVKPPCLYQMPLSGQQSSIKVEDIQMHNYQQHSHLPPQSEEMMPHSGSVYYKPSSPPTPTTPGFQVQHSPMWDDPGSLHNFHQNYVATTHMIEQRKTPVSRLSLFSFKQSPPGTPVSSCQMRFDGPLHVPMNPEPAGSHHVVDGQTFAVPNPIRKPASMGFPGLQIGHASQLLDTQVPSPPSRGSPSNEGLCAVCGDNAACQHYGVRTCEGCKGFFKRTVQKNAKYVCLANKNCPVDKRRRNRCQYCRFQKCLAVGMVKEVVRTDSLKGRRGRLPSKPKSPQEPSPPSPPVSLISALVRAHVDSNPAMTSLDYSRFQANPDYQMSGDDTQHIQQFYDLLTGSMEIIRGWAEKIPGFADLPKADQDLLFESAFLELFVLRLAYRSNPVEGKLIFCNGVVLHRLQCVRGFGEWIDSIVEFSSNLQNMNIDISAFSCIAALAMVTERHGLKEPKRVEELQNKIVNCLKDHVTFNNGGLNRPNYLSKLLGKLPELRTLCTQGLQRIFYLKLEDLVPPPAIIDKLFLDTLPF

Activity [2]: Active | Activity [3]: Active | Activity [4]: Active | Activity [5]: Active | Activity [6]: Active | Activity [8]: Active | Activity [9]: inactive | Activity [10]: Active | Activity [11]: inactive | Activity [12]: Active | Activity [13]: Active | Activity [14]: Active | Activity [15]: inactive
Structure (SMILES): Clc1ccc(C(c2c[nH]c3ccccc23)c2c[nH]c3ccccc23)cc1
Activity (HEK293T): Active | Activity (PC-12 [1]): Active | Activity (SKNBE2): Active | Activity (HEK-293T): Toxic | Activity (SK-N-BE(2)): Toxic | Activity (PC-12 [7]): Toxic

— ChEMBL document CHEMBL5030505, “Assessment of NR4A Ligands That Directly Bind and Modulate the Orphan Nuclear Receptor Nurr1” (J Med Chem, 2020)
